Data as given in ChEMBL document CHEMBL4033615, “Protoxenicins A and B, Cytotoxic Long-Chain Acylated Xenicanes from the Soft Coral Protodendron repens” (2017).

How the values were obtained:
Assay type in all cases: functional
Conditions in all cases: for CC50: read-out: LC50 (the source's name)
[1] = system: MDA-MB-231; assay: Cytotoxic activity against human MDA-MB-231 cells
Outline: (§1)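 Human tumour lines (A-549 lung carcinoma, MDA-MB-231 breast adenocarcinoma, HT-29 colorectal carcinoma) exposed to test agent. Growth measured against untreated control cells. Survival estimated with the NCI algorithm, yielding three dose–response parameters: GI50 (50% growth inhibition), TGI (total growth inhibition) and LC50 (50% cell death).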

[2] = system: A549; assay: Cytotoxic activity against human A549 cells; outline: as §1
[3] = system: HT-29; assay: Cytotoxic activity against human HT-29 cells; outline: as §1

Compound	GI50 [1] [µM]	TGI [1] [µM]	CC50 [1] [µM]	GI50 [2] [µM]	TGI [2] [µM]	CC50 [2] [µM]	GI50 [3] [µM]	TGI [3] [µM]	CC50 [3] [µM]
C=C1[C@@H]2[C@@H](OC(C)=O)OC=C([C@@H](OC(C)=O)[C@H](C=C(C)C)OC(=O)CCCCCCCCC)[C@H]2CC/C(C)=C/[C@@H](O)[C@H]1O	6.3	9.7	12.9	6.1	10.1	13.3	1.7	5.2	10.4
C=C1[C@@H]2[C@@H](OC(C)=O)OC=C([C@@H](OC(C)=O)[C@@H](OC(=O)CCCCCCCCC)[C@H]3OC3(C)C)[C@H]2CC[C@](C)(O)[C@@H]2O[C@@H]2[C@H]1O	2.1	2.8	3.8	1.1	1.4	1.8	0.6	1.2	2.2
COc1cccc2c1C(=O)c1c(O)c3c(c(O)c1C2=O)C[C@@](O)(C(=O)CO)C[C@@H]3O[C@H]1C[C@H](N)[C@H](O)[C@H](C)O1 [DOXORUBICIN]	0.2	0.5	2.4	0.2	0.9	> 17.2	0.3	0.9	> 17.2
